Source: PubChem (The Scripps Research Institute Molecular Screening Center)
In the library only some 2% were active in any assay of this set; here they are far more common.
TCR CD3 inh: blocks the human TCR-CD3 interaction; AID 651800; 360,000 tested, 0.37% active; TAMRA-labeled TCR probe fluorescence, biochemical; inhibition, % at 9.4 µM; in the data active means inhibition above about 19%;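 further: recombinant mutant TCR 2C K166C tagged with TAMRA read by polarization; 0% = receptor in buffer alone and 100% = receptor with positive control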
LEDGF integ inh: blocks HIV-1 LEDGF/p75-dependent DNA integration. TR-FRET IN-LEDGF/p75 DNA integration, Eu/Cy5. inhibition, % at 3.7 µM. 370,000 tested, 0.64% active. AID 743269;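 active means inhibition above the screen-wide mean plus 3 SD, cut at about 13% in these data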;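 further: signal is the Cy5 over europium emission ratio at 671 and 618 nm; 0% = plate median of compound wells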
ARFGAP1 inhibitor: inhibits rat ARF GTPase activating protein 1; Q62848; Arfgap1-stimulated ARF1 GTP hydrolysis, GDP FP detection; inhibition, % at 16.5 µM; 360,000 tested, 0.26% active; AID 651572;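 active means inhibition above a per-plate limit, mean inhibition of low control wells plus 3 SD, cut at about 25% in these data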;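 further: 0% = DMSO wells with enzyme and 100% = wells lacking Arfgap1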
Target sequence (Q62848 1-136 limits assumed): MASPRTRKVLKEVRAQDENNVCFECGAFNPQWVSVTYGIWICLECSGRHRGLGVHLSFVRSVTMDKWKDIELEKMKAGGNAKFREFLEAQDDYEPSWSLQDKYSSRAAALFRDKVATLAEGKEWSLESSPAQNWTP
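Replicates: Single well per compound | Assay system: Truncated rat Arfgap1 GAP domain | Control set: No-Arfgap1 wells (100%) versus DMSO full-reaction wells (0%) | Times: Enzyme reaction 120 min at 25 °C after 20 min preincubation | Reagent: Human ARF1(Δ1-17)-GTP substrate | Measured by: Tracer-displacement fluorescence polarization with EDTA stop, 620/688 nm | Measure: Percent inhibition of Arfgap1-stimulated GTP hydrolysis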
ASAP1 inh: blocks human ASAP1-stimulated Arf1 GTP hydrolysis. Q9ULH1. GDP FP detection. inhibition, % at 16.5 µM. 360,000 tested, 0.19% active. AID 624377; in the data active means inhibition above about 25%;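 further: 0% = vehicle with enzyme and substrate and 100% = no enzyme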
MBD2 inh: inhibitors of human MBD2 binding to methylated oligonucleotide; inhibition, % at 4.4 µM; AID 686964; TR-FRET; Q9UBB5; 370,000 tested, 0.31% active; in the data active means inhibition above about 13%
Target sequence (Q9UBB5 whole entry, looked up): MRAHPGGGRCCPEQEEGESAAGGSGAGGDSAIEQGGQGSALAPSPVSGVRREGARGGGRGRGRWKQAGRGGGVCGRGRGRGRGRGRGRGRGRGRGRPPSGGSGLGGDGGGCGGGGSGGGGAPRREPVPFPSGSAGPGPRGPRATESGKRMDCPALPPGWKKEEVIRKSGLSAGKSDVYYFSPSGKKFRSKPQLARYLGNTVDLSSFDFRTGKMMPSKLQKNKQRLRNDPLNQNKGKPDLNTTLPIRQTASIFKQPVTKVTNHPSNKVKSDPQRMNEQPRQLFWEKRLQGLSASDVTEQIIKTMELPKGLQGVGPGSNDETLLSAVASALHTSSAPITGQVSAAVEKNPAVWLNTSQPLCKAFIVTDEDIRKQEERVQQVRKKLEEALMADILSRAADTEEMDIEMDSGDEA
UHRF1 binding: UHRF1 methyl-DNA binding inhibition. Q96T88. UHRF1 binding to methylated oligo, TR-FRET. inhibition, % at 4.4 µM. 370,000 tested, 0.75% active. AID 687016; in the data active means inhibition above about 21%;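 further: UHRF1 SRA domain binding a hemimethylated CpG hairpin DNA probe; 0% = median of test compound wells and 100% = reference inhibitor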
IN multimer up: activates HIV-1 integrase multimerization in LEDGF counter-screen; TR-FRET HIV-1 integrase multimerization, biochemical; shares compounds with LEDGF integ inh; 2,000 tested, 17% active; AID 1053131; activation, % at 7.7 µM; in the data active means activation above about 8.9%
TRFRET interf: optically interferes with TR-FRET readout in LEDGF counter-screen | TR-FRET optical interference counterscreen, HIV-1 IN multimerization | AID 1053135 | 2,000 tested, under 10 active | shares compounds with LEDGF integ inh | inhibition, % at 7.7 µM;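 active means inhibition above the mean over all tested compounds plus 3 SD, which no compound reached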;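 further: 0% = integrase with antibodies and DMSO and 100% = antibodies without integrase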
IN-LEDGF confirm: confirmation of HIV-1 LEDGF/p75-dependent integration inhibitors | shares compounds with LEDGF integ inh | 2,000 tested, 36% active | TR-FRET LEDGF/p75-dependent HIV-1 integration, biochemical | inhibition, % at 3.7 µM; in the data active means inhibition above about 14%
An asterisk follows results filed as active; . = no result given.

SMILES	TCR CD3 inh	LEDGF integ inh	ARFGAP1 inhibitor	ASAP1 inh	MBD2 inh	UHRF1 binding	IN multimer up	TRFRET interf	IN-LEDGF confirm
CCO[C@@H]1OC(C(=O)NCc2nc3ccccc3[nH]2)=C[C@H](c2coc3ccccc3c2=O)[C@H]1CCCO	5	-1	-3	-3	0	-2	.	.	.
CN(CCOC(=O)/C=C/c1ccco1)Cc1ccccc1	-5	23*	1	2	7	26*	5	-26	38*
Cc1ccc(NC(=O)CN(C)C(=O)C2CC(=O)N(Cc3ccccc3)C2)cc1 (stereo not given)	-1	-11	-1	-13	0	0	.	.	.
c1ccc(CNc2ccc(N3CCOCC3)cc2)cc1	1	15*	0	-1	0	0	2	-10	-6
O=C(NCCC1CCCCN1S(=O)(=O)c1ccccc1)C(=O)Nc1ccc(F)cc1 (stereo not given)	-11	-3	13	-5	-4	4	.	.	.
COC(=O)[C@]12CCCCC=C1N(Cc1ccc3c(c1)OCO3)C(=O)[C@H](CC(=O)NCc1ccc(OC)c(OC)c1)C2	4	0	4	5	-1	1	.	.	.
Cc1cccc(C)c1-n1nnnc1C(c1ccnc2ccccc12)N1CCN(CCN(C)C)CC1 (stereo not given)	-5	5	21	14	-2	1	.	.	.
COc1ccc(CN(C)C(=O)CCNS(=O)(=O)c2ccccc2)c(OC)c1	-4	23*	-3	-12	-4	-2	0	1	-11
CC(C)(C)c1ccc(S(=O)(=O)/N=C2\C=C(NS(=O)(=O)c3ccccc3)C(=O)c3ccccc32)cc1	-2	16*	-2	-4	-9	-6	-1	5	-6
CN(Cc1ccccc1)Cc1nc2c(c(=O)n(C)c(=O)n2C)n1CCc1ccccc1	3	23*	1	0	-4	3	0	-1	-1
COC(=O)C1CN(C2CCCC2)CCS(=O)(=O)N1Cc1cn(Cc2ccc(C)cc2)nn1 (stereo not given)	.	-1	.	.	-2	4	.	.	.
O=C(NC(Cc1ccccc1)C(=O)O)/C(=C\c1ccco1)NC(=O)c1ccc(Br)cc1 (stereo not given)	11	22*	5	6	1	7	0	-2	-2
Cc1ccnc(NS(=O)(=O)c2ccc(NC(=O)c3ccccc3F)cc2)n1	-5	25*	0	-9	-6	4	1	-2	-3
COc1ccc(C(=O)N2CCC(C(=O)c3ccc(F)cc3)CC2)cc1	-1	80*	1	5	3	1	0	1	-4
Cc1cc(C)nc(SCC(=O)NN=Cc2ccc(C)o2)n1	-6	-1	2	-17	-2	-3	.	.	.
CCC(=O)Nc1cccc(NC(=O)c2ccccc2Cl)c1	10	56*	-10	-8	-1	1	1	-4	1
CN1CCC/C1=C/C=C1\SC(=S)NC1=O	15	18*	5	-5	-12	-16	17*	-61	-2
Cc1ccc(Nc2c([N+](=O)[O-])c(=O)oc3ccccc23)cc1C	-3	14*	0	-7	7	5	3	-9	12
O=C(Nc1ccccc1)Nc1nnc([C@H]2C[C@H](O)[C@@H](CO)O2)s1	3	2	12	3	1	-1	.	.	.
COc1ccc2c(c1)Cc1c-2cc(Br)c(N)c1Br	-2	-1	5	-2	1	-1	.	.	.
COc1cc(OC)nc(C(NC(=O)C2CCN(Cc3c[nH]c4ccccc34)CC2)c2ccc(Cl)cc2)n1 (stereo not given)	0	6	-6	-1	-2	0	.	.	.
CCOC(=O)Cn1cc(CN2CCS(=O)(=O)N(Cc3ccc(F)cc3)C(C(=O)OC)C2)nn1 (stereo not given)	.	-2	.	.	13	17	.	.	.
CC1=C(C)C(=O)C(N2CCOCC2)=CC1=O	13	-1	-5	-4	-5	1	.	.	.
C[C@H]1COc2cc(N3CCSCC3)ccc2S(=O)(=O)N1C	.	2	.	.	9	5	.	.	.
Clc1cccc(-c2ccc(C=Nc3ccc(N4CCOCC4)cc3)o2)c1	-2	24*	-3	-4	-1	-2	8	-40	9
SMILES	TCR CD3 inh	LEDGF integ inh	ARFGAP1 inhibitor	ASAP1 inh	MBD2 inh	UHRF1 binding	IN multimer up	TRFRET interf	IN-LEDGF confirm
CN1/C(=C\C=C2/SC(=S)NC2=O)C(C)(C)c2ccccc21	-130	-1	13	8	-17	-21	.	.	.
CC(=O)Nc1ccc(S(=O)(=O)NCCC(=O)OC(C)C(=O)NC2(C#N)CCCCC2)cc1 (stereo not given)	0	67*	-7	-6	1	0	-1	3	-8
Cc1ccc(C)c(N2CCN(C(=O)c3ccc4nc(-c5ccco5)c(-c5ccco5)nc4c3)CC2)c1	17	40*	-13	-10	-10	0	4	-14	22*
Cc1nc2ccccc2nc1OCC(=O)Nc1ccccc1	1	17*	2	-12	-1	-2	1	-4	1
C/C=C/c1ccc(OCC(=O)OCc2csc(CC(=O)Nc3ccccc3C)n2)c(OC)c1	12	1	-8	9	-4	0	.	.	.
Cc1noc(C)c1S(=O)(=O)NC(=O)C1(C)CCN1C(=O)c1ccc(C2CCCCC2)cc1 (stereo not given)	0	-2	-1	0	5	-1	.	.	.
O=C(NC1CCCCCC1)c1cccnc1Sc1ccccc1	-1	24*	-8	20	-4	-2	0	0	-3
COCCCC1CCN(C(=O)C2CCC(=O)N(CCCc3ccccc3)C2)CC1 (stereo not given)	-5	20*	7	16	-3	2	2	-6	2
COC(=O)[C@@]12CCCCC3=C1N(CCC3)C(=O)[C@H]2CC(=O)NCCCCc1ccccc1	.	0	.	.	3	-1	.	.	.
COC1=C(NCc2ccc3c(c2)OCO3)C(=O)C(OC)=C(NCc2ccc3c(c2)OCO3)C1=O	3	13*	6	-1	-1	-6	-1	4	1
CNc1ccc(Br)cc(C(=O)/C=C/c2ccc3c(c2)OCO3)c1=O	18	19*	5	0	2	2	7	-25	36*
COCCNC(=O)C1(S(=O)(=O)c2ccccc2)CC=CC1	2	24*	-3	-14	-6	0	0	0	0
N#CC1=C2SCN(Cc3ccco3)CN2C(=O)CC1c1cccc2ccccc12 (stereo not given)	0	55*	-5	10	-1	-3	5	-24	3
O=C(Nc1ccc(C(=O)O)cc1)/C(=C\c1ccco1)NC(=O)c1ccc(Br)cc1	-2	14*	-5	15	5	10	0	2	2
CCOC(=O)c1noc(C)c1C(=O)Nc1nc(C)cc(C)n1	0	2	-7	-2	-7	0	.	.	.
